Laboratory results as given in PubChem BioAssay AID1296 (Columbia University Molecular Screening Center, 2008).
Hit rate of the full screen: of about 130,000 compounds, about 1,000 (0.77%) were called active. Inconclusive results (about 1%) are left out.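 Rule for the calls: active = activation at 2 µM above a set limit, confirmed on inspection of the cell images; inconclusive = above the set limit but not confirmed on image inspection; inactive = the rest.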 This excerpt belongs to a sample that is enriched for actives.

Test: insulin gene promoter stimulation in islet cells – imaging, TRM-6 cells (human fetal islet line), eGFP reporter, cell count, primary screen (AID 1296;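 for activation: share of cells whose green reporter signal exceeds an intensity cutoff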;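 for normalized cell count: cells counted after 48 h compound exposure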)
Conditions: at 2 µM; activation: stronger effect = higher value; normalized cell count: measured here: cell count (toxicity)
Summary of the method: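 Assay system: TRM-6 human fetal islet cells, insulin promoter–eGFP reporter; Also added: 0.75 µM tamoxifen as reporter inducer; Schedule: 15 h tamoxifen pre-treatment, 48 h compound treatment at 37 °C; Signal: fixed-cell fluorescence microscopy, eGFP plus Hoechst; Read-out: percent activation from GFP-positive cell fraction; Control set: stimulated and unstimulated wells.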

Row | Structure (SMILES) | activation | normalized cell count
1 | Cc1ccc(N2C(=O)NC(=O)C(CCc3ccncc3)(Cc3cccc(Cl)c3Cl)C2=O)cc1 (stereo not given) | 169% (inactive) | 113%
2 | CC[N+]1(C)CCCC(OC(=O)C(O)(c2ccccc2)c2ccccc2)C1 (stereo not given) | 295% (active) | 82%
3 | O=C(COC(=O)c1ccccc1)Nc1ccc(Cl)cc1C(=O)c1ccccc1 | -3.33% (inactive) | 106%
4 | O=C(COc1ccc2ccccc2c1)N1CCN(Cc2ccncc2)CC1 | 1.82% (inactive) | 106%
5 | CC1=CC(=Cc2sc3ccccc3[n+]2C)C=C(C)O1 | 456% (active) | 88.8%
6 | CCOCCc1c(O)[nH]c(=S)[nH]c1=O | 0% (inactive) | 137%
7 | O=C(CN1CCCC1=O)NCCc1ccccc1 | -2.56% (inactive) | 176%
8 | C[N+]1(C)CCOC(O)(c2ccc(-c3ccc(C4(O)C[N+](C)(C)CCO4)cc3)cc2)C1 (stereo not given) | -9.52% (inactive) | 86.4%
9 | CCOC(=O)c1c(-c2ccccc2)oc2ccc(OC(=O)N(C)C)cc12 | -72.7% (inactive) | 171%
10 | COC(=O)CN1C(=O)C2(C(C(=O)OC)=C(N)Oc3ccccc32)C2=C1CC(C)(C)CC2=O (stereo not given) | -6.67% (inactive) | 84.7%
11 | CC(=O)c1c(C)n(C(C)C)c2ccc(O)cc12 | 269% (inactive) | 65.5%
12 | O=[N+]([O-])c1ccc(C2C3C(c4ccccc4)=NC4(CCCCC4)N32)cc1 (stereo not given) | -4.54% (inactive) | 112%
13 | CC(=O)c1c(O)n(C2CCCCCC2)c(=O)[nH]c1=O | 146% (active) | 160%
14 | Cc1nn(Cc2ccccc2Cl)c(Cl)c1C(=O)OC(C(=O)NC(N)=O)C(C)C (stereo not given) | 6.67% (inactive) | 71.1%
15 | CC(=O)c1ccc(OC(NC(=O)Cc2ccccc2)C(Cl)(Cl)Cl)cc1 (stereo not given) | 6.45% (inactive) | 137%
